Test results reported in ChEMBL document CHEMBL1667769, “Sodium [2'-[(cyclopropanecarbonyl-ethyl-amino)-methyl]-4'-(6-ethoxy-pyridin-3-yl)-6-methoxy-biphenyl-3-yl]-acetate (AM432): a potent, selective prostaglandin D2 receptor antagonist” (Bioorg Med Chem Lett, 2011).
pIC50: −log10 of the molar value. One block for each compound: values may come before it. The source made the active and inactive calls. No cut-off for these calls is given here.

Tests used:
[1] = target: T1, Prostaglandin D2 receptor 2 (Homo sapiens, UniProt Q9Y5Y4); experiment: Displacement of [3H]PGD2 from human CRTh2 receptor expressed in 293 cells by liquid scintillation counting; assay type: cell-based, HEK293
T1 sequence (Q9Y5Y4 whole entry): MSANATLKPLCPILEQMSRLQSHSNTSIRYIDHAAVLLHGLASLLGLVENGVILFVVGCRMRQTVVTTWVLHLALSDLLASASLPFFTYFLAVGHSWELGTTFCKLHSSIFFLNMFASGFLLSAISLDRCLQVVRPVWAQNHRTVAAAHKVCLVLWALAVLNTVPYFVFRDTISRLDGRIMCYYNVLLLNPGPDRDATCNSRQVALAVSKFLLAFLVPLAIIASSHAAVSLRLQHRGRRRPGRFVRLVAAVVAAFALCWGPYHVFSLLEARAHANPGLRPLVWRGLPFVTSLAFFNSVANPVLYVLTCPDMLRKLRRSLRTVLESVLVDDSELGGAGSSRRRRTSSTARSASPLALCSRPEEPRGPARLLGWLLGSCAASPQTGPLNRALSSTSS
Summary of the method: (§1)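 Membranes from 293 cells stably expressing human DP₂ incubated with [³H]-PGD₂ and increasing compound concentrations. Membranes harvested and washed; bound [³H]-PGD₂ counted. IC₅₀ taken as concentration giving 50% inhibition of binding. Run without and with 0.2% human serum albumin. Values averaged from three experiments (five for the lead).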

[2] = target: T1, Prostaglandin D2 receptor 2; experiment: Displacement of [3H]PGD2 from human CRTh2 receptor expressed in 293 cells by liquid scintillation counting in presence of 0.2 % HSA; assay type: cell-based, HEK293; summary of the method: as §1
[3] = target: T2, Prostaglandin G/H synthase 2 (Homo sapiens, UniProt P35354); experiment: Inhibition of COX-2
T2 sequence (P35354 whole entry): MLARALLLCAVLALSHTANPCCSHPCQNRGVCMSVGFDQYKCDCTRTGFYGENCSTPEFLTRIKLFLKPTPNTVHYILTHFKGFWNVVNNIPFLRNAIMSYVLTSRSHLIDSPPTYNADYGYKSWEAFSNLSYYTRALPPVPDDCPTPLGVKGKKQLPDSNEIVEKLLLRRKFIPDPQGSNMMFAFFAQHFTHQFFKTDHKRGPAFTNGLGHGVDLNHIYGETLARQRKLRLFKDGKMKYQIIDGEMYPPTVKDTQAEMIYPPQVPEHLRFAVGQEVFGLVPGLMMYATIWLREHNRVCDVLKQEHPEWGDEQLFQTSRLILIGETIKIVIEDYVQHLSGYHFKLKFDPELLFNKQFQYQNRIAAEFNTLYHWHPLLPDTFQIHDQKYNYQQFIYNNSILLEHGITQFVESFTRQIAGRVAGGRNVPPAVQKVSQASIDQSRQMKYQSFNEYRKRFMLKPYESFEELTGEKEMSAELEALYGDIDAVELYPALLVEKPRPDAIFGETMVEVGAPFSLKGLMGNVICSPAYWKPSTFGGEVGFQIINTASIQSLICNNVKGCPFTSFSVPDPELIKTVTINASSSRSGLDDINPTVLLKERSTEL

Mus musculus [4] = experiment: Antiinflammatory activity against cigarette smoke-induced lung inflammation in BALB/c mouse assessed as reduction in bronchoalveolar lavage fluid lymphocytes at 50 mg/kg, po for 2 days; assay type: functional, organism-based; parameters: dose 50 mg/kg
Summary of the method: (§2)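 Mice exposed to cigarette smoke. Oral dosing at 10 or 50 mg/kg, or 0.5% methylcellulose vehicle, on days −1 through 2. On day 3, euthanized by isoflurane inhalation, then bronchoalveolar lavage with differential counts of neutrophils, lymphocytes and macrophages.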

[5] = Clearance in dog at 2.5 mg/kg, po or 2 mg/kg, iv; conditions: in vivo
[6] = Cmax in dog at 2.5 mg/kg, po or 2 mg/kg, iv; conditions: in vivo
Mus musculus [7] = experiment: Antiallergic activity in BALB/c mouse assessed as reduction in ovalbumin-induced increase in nasal rubs at 10 mg/kg, po administered 21 to 25 days after ovalbumin challenge followed by intranasal ovalbumin challenge measured for 8 mins of post dose; assay type: functional, organism-based; parameters: dose 10 mg/kg
Canis familiaris = experiment: AUC in dog at 2.5 mg/kg, po or 2 mg/kg, iv; conditions: in vivo
hERG (KCNH2) = hERG (KCNH2) (Homo sapiens, UniProt Q12809); experiment: Inhibition of human ERG at 10 uM by patch-clamp analysis
Chain of hERG (KCNH2) (Q12809 whole entry): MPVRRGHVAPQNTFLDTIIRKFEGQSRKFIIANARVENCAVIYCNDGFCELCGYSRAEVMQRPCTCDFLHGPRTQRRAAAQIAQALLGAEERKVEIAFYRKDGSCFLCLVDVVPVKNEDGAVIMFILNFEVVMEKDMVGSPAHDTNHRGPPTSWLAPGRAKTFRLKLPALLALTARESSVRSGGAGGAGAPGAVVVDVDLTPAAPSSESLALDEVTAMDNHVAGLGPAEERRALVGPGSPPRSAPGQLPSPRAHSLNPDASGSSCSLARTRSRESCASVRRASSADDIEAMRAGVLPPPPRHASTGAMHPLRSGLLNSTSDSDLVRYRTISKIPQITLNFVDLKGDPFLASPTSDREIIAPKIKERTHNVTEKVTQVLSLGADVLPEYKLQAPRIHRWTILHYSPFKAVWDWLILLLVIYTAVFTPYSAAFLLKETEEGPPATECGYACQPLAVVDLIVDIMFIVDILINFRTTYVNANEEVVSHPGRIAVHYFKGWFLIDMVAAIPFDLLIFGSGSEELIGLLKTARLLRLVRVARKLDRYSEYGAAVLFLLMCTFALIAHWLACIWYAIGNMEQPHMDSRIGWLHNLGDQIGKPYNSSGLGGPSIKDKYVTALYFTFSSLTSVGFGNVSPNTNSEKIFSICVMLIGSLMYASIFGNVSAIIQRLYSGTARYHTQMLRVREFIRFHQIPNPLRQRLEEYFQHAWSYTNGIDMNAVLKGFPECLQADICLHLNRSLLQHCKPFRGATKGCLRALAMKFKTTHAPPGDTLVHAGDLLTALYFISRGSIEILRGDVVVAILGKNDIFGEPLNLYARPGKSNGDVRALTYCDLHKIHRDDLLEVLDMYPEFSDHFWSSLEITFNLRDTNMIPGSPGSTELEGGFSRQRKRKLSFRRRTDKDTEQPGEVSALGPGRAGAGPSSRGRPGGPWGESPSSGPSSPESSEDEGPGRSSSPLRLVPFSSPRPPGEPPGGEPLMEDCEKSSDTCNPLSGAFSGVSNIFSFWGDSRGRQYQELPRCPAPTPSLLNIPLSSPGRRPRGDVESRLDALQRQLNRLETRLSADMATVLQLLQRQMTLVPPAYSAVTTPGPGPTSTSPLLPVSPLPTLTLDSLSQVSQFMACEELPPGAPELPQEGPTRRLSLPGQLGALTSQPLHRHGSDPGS

Cytochrome P450 2C19 = Cytochrome P450 2C19 (Homo sapiens, UniProt P33261); experiment: Inhibition of human CYP2C19; assay type: ADME
Chain of Cytochrome P450 2C19 (P33261 whole entry): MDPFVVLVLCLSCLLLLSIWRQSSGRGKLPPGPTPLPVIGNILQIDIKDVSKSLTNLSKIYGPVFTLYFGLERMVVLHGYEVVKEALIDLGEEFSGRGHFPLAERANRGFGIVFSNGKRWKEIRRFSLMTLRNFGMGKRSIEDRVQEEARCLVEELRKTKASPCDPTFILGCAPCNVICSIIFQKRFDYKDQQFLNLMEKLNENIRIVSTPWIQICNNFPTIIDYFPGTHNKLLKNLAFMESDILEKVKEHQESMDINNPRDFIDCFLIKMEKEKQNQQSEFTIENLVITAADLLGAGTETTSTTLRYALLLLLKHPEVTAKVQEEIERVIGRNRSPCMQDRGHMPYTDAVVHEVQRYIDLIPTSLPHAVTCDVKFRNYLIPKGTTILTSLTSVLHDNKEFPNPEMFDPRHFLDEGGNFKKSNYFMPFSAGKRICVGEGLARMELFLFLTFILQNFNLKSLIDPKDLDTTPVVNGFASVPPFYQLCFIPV

[8] = target: T3, Prostaglandin D2 receptor (Homo sapiens, UniProt Q13258); experiment: Displacement of [3H]PGD2 from DP1 in human platelet membrane; assay type: cell membranes
T3 sequence (Q13258 whole entry): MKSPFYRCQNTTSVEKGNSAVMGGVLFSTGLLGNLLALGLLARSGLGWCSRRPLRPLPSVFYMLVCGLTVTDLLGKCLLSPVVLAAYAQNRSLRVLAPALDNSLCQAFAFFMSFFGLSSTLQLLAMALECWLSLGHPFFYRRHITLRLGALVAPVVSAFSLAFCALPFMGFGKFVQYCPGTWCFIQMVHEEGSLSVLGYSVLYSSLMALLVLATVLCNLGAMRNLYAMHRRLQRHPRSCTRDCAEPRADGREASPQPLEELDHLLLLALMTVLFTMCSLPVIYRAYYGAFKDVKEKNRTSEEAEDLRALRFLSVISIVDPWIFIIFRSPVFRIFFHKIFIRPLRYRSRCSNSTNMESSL
Summary of the method: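 Human DP₁ binding using ³H-PGD₂ and human platelet membranes.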

Cytochrome P450 2D6 = Cytochrome P450 2D6 (Homo sapiens, UniProt P10635); experiment: Inhibition of human CYP2D6; assay type: ADME
Chain of Cytochrome P450 2D6 (P10635 whole entry): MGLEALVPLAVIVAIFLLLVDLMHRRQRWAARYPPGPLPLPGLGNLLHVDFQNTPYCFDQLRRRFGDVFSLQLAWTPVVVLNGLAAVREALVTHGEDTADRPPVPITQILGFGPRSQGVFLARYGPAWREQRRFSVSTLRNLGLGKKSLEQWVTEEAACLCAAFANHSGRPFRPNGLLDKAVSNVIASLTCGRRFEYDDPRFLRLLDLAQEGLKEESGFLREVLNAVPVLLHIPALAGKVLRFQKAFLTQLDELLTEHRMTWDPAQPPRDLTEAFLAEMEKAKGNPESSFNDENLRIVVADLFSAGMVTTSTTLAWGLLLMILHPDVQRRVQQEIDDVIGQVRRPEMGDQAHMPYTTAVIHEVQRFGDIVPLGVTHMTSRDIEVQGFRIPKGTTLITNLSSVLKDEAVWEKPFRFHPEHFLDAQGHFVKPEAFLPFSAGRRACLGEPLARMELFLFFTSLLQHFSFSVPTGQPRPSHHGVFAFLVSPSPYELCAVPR

[9] = target: Peroxisome proliferator-activated receptor delta (Homo sapiens, UniProt Q03181); experiment: Inhibition of PPAR beta
Chain of Peroxisome proliferator-activated receptor delta (Q03181 whole entry, looked up): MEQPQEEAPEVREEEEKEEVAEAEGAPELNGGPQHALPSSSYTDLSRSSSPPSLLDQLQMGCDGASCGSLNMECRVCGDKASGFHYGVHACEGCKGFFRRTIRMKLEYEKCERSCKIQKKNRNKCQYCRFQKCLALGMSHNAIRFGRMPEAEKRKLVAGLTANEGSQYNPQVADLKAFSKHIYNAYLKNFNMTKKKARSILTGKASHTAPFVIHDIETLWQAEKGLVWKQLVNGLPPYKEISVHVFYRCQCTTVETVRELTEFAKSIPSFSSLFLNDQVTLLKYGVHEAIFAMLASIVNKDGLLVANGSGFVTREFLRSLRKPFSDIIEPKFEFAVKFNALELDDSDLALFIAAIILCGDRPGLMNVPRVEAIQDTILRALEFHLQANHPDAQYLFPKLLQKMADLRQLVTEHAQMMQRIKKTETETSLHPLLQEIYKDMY

[10] = target: Prostaglandin G/H synthase 1 (Homo sapiens, UniProt P23219); experiment: Inhibition of COX-1
Chain of Prostaglandin G/H synthase 1 (P23219 whole entry): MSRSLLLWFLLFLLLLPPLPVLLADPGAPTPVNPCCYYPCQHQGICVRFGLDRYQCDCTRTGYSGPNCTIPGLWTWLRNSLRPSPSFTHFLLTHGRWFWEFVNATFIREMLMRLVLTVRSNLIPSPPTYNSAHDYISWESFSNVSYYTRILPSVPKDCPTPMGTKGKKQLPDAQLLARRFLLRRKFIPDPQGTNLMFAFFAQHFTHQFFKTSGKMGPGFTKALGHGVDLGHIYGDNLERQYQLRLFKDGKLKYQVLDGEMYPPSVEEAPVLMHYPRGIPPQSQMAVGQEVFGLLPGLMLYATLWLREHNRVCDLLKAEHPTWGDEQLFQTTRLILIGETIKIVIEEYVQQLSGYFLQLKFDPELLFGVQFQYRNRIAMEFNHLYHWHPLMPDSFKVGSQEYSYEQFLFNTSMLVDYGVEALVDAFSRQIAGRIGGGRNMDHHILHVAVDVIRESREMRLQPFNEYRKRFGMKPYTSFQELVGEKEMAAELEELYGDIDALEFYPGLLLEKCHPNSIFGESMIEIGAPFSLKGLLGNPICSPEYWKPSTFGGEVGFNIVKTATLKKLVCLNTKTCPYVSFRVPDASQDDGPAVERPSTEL

Mus musculus [11] = experiment: Antiinflammatory activity against cigarette smoke-induced lung inflammation in BALB/c mouse assessed as reduction in bronchoalveolar lavage fluid macrophages at 10 mg/kg, po for 2 days; assay type: functional, organism-based; parameters: dose 10 mg/kg; summary of the method: as §2
[12] = Half life in dog at 2.5 mg/kg, po or 2 mg/kg, iv; conditions: in vivo
Mus musculus [13] = experiment: Antiinflammatory activity against cigarette smoke-induced lung inflammation in BALB/c mouse assessed as reduction in bronchoalveolar lavage fluid neutrophils at 10 mg/kg, po for 2 days; assay type: functional, organism-based; parameters: dose 10 mg/kg; summary of the method: as §2
[14] = target: T4, Peroxisome proliferator-activated receptor alpha (Homo sapiens, UniProt Q07869); experiment: Inhibition of PPAR alpha
T4 sequence (Q07869 whole entry): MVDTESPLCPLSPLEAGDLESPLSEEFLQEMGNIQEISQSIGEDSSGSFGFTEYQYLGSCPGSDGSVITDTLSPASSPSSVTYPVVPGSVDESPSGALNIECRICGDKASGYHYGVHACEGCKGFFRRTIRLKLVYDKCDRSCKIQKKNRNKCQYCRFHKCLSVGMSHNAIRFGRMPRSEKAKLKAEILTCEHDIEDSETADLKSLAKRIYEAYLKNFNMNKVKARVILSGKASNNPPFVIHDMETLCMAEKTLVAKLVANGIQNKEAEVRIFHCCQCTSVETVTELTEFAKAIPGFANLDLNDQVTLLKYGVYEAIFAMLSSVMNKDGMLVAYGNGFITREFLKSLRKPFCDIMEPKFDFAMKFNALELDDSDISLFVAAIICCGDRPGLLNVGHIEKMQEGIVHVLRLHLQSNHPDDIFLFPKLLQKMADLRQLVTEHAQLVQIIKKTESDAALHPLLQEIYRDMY

Mus musculus [15] = experiment: Antiinflammatory activity against cigarette smoke-induced lung inflammation in BALB/c mouse assessed as reduction in bronchoalveolar lavage fluid neutrophils at 50 mg/kg, po for 2 days; assay type: functional, organism-based; parameters: dose 50 mg/kg; summary of the method: as §2
Thromboxane A2 receptor = target: T5, Thromboxane A2 receptor (Homo sapiens, UniProt P21731); experiment: Displacement of [3H]SQ-29548 from TP receptor in human platelet membrane; assay type: cell membranes
T5 sequence (P21731 whole entry): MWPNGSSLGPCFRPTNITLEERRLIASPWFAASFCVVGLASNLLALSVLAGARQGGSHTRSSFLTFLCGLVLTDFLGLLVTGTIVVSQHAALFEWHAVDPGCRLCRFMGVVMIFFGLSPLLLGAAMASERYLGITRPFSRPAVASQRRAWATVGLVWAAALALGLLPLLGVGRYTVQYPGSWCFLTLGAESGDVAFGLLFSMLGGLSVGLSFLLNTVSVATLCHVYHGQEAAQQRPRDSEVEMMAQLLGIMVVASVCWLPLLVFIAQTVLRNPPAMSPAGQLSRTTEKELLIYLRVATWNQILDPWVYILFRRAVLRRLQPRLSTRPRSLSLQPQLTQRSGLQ
Summary of the method: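 Human TP binding using human platelet membranes and ³H-SQ-29548.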

Mus musculus [16] = experiment: Antiinflammatory activity against cigarette smoke-induced lung inflammation in BALB/c mouse assessed as reduction in bronchoalveolar lavage fluid lymphocytes at 10 mg/kg, po for 2 days; assay type: functional, organism-based; parameters: dose 10 mg/kg; summary of the method: as §2
Mus musculus [17] = experiment: Antiinflammatory activity against cigarette smoke-induced lung inflammation in BALB/c mouse assessed as reduction in bronchoalveolar lavage fluid macrophages at 50 mg/kg, po for 2 days; assay type: functional, organism-based; parameters: dose 50 mg/kg; summary of the method: as §2
Mus musculus [18] = experiment: Antiallergic activity in BALB/c mouse assessed as reduction in ovalbumin-induced increase in nasal sneezes at 10 mg/kg, po administered 21 to 25 days after ovalbumin challenge followed by intranasal ovalbumin challenge measured for 8 mins of post dose; assay type: functional, organism-based; parameters: dose 10 mg/kg
[19] = target: Peroxisome proliferator-activated receptor gamma (Homo sapiens, UniProt P37231); experiment: Inhibition of PPAR gamma
Chain of Peroxisome proliferator-activated receptor gamma (P37231 whole entry, looked up): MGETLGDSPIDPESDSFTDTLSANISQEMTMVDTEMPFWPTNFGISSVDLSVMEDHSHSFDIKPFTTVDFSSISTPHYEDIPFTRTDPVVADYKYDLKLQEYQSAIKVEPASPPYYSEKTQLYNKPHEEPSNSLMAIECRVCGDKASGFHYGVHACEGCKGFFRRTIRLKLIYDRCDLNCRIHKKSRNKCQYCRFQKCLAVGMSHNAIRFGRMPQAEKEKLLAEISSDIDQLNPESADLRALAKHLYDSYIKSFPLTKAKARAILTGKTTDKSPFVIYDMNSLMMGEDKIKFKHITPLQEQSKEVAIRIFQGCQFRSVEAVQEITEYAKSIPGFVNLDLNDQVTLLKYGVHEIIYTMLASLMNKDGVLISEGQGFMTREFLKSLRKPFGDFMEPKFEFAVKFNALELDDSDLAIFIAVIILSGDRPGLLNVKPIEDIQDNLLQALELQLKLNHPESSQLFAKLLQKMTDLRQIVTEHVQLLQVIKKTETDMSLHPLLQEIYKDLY

Cytochrome P450 2C9 = Cytochrome P450 2C9 (Homo sapiens, UniProt P11712); experiment: Inhibition of human CYP2C9; assay type: ADME
Chain of Cytochrome P450 2C9 (P11712 whole entry): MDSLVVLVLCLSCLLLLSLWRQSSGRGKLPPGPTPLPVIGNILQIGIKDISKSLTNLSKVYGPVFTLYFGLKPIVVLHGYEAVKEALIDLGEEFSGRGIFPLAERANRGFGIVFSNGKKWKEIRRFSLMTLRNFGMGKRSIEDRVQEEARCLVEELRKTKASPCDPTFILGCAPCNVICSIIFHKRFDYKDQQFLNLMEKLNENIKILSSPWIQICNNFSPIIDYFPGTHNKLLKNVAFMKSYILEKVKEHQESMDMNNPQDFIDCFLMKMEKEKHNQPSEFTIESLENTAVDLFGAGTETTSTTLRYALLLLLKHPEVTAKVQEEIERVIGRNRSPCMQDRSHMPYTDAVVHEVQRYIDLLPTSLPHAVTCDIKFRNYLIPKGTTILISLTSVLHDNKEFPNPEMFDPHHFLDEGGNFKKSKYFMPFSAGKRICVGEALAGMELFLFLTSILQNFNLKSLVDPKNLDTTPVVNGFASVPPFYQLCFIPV

Prostacyclin receptor = Prostacyclin receptor (Homo sapiens, UniProt P43119); experiment: Displacement of [3H]iloprost from IP receptor in human 293 cell membrane; assay type: cell membranes
Chain of Prostacyclin receptor (P43119 whole entry): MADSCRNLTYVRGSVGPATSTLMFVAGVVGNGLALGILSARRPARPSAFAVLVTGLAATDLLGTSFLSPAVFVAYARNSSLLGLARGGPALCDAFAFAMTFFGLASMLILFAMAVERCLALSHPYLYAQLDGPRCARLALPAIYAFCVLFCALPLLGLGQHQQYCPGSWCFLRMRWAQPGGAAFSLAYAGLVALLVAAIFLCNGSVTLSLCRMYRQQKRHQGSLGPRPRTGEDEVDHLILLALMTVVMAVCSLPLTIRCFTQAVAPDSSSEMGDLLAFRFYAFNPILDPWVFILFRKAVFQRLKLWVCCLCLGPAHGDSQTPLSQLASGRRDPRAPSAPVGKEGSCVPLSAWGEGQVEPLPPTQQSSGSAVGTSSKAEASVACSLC
Summary of the method: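 Human IP binding using hIP/293 membranes and ³H-iloprost.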

Cytochrome P450 1A2 = target: T6, Cytochrome P450 1A2 (Homo sapiens, UniProt P05177); experiment: Inhibition of human CYP1A2; assay type: ADME
T6 sequence (P05177 whole entry): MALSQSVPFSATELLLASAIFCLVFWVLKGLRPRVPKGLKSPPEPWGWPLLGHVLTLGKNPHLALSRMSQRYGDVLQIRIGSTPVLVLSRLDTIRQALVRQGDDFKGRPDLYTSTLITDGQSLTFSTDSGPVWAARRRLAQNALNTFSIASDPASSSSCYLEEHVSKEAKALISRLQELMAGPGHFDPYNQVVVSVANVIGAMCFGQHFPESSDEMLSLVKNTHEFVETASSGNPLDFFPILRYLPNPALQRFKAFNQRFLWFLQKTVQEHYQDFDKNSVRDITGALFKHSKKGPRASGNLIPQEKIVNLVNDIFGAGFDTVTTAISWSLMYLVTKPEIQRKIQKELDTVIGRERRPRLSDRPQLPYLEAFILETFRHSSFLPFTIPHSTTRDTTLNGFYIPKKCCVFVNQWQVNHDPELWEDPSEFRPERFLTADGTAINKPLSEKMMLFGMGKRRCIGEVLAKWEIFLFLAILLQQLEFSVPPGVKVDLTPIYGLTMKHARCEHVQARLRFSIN

Cytochrome P450 3A4 = Cytochrome P450 3A4 (Homo sapiens, UniProt P08684); experiment: Inhibition of human CYP3A4; assay type: ADME

SMILES: CCOc1ccc(-c2ccc(-c3cc(CC(=O)[O-])ccc3OC)c(CN(CC)C(=O)C3CC3)c2)cn1.[Na+]
- pIC50 [3]: < 4.00
- pIC50 [1]: 8.22
- Activity (Mus musculus [4]): Active
- clearance [5]: 0.5 mL/min/kg
- Cmax [6]: 30 µM
- Activity (Mus musculus [7]): Active
- AUC (Canis familiaris): 87 µg/mL
- inhibition at 10 µM (hERG (KCNH2)): 11%
- pIC50 (Cytochrome P450 2C19): < 4.30
- pIC50 [8]: 4.57
- pIC50 (Cytochrome P450 2D6): < 4.30
- pIC50 [9]: < 3.60
- pIC50 [10]: < 4.00
- Activity (Mus musculus [11]): inactive
- half-life [12]: 6 h
- Activity (Mus musculus [13]): Active
- pIC50 [14]: < 3.60
- Activity (Mus musculus [15]): Active
- pIC50 (Thromboxane A2 receptor): < 4.00
- pIC50 [2]: 7.51
- Activity (Mus musculus [16]): inactive
- Activity (Mus musculus [17]): Active
- Activity (Mus musculus [18]): Active
- pIC50 [19]: < 3.60
- pIC50 (Cytochrome P450 2C9): < 4.30
- pIC50 (Prostacyclin receptor): < 4.00
- pIC50 (Cytochrome P450 1A2): < 4.30
- pIC50 (Cytochrome P450 3A4): < 4.30

SMILES: CCN(Cc1cc(NS(=O)(=O)c2ccc(Cl)cc2)ccc1-c1cc(CC(=O)O)ccc1OC)C(=O)OCc1ccccc1
- pIC50 [1]: 8.52
- pIC50 [2]: 7.05

SMILES: CCN(Cc1cc(-c2cnn(C)c2)ccc1-c1cc(CC(=O)O)ccc1OC)C(=O)C1CC1
- pIC50 [1]: 7.57
- pIC50 [2]: 7.43

SMILES: CCN(Cc1cc(-c2ncc(OC)cn2)ccc1-c1cc(CC(=O)O)ccc1OC)C(=O)C1CC1
- pIC50 [1]: 7.57
- pIC50 [2]: 6.97

More lines, in order of rising pIC50 [1], values ahead:

- pIC50 [1]: 8.05
- pIC50 [2]: 7.22
SMILES: CCN(Cc1cc(-c2ccc(F)cn2)ccc1-c1cc(CC(=O)O)ccc1OC)C(=O)C1CC1

- pIC50 [1]: 8.30
- pIC50 [2]: 8.15
SMILES: CCN(Cc1cc(S(C)(=O)=O)ccc1-c1cc(CC(=O)O)ccc1OC)C(=O)OCc1ccccc1
